Results published in ChEMBL document CHEMBL5360580 (Eur J Med Chem, 2023).

How the values were obtained:
[1] = test system: SARS-CoV-2; test: Antiviral activity against SARS-CoV-2 infected in African green monkey Vero E6 cells assessed as inhibition of viral replication at 1 uM incubated for 24 hrs by IFA assay relative to control; format: functional; settings: Severe acute respiratory syndrome coronavirus 2, Vero C1008
[2] = Prodrug conversion in ICR mouse plasma assessed as Observed MRT (0 to infinity) of compound 5-chloro-4-fluoro-2-hydroxy-N-(4-(trifluoromethoxy)phenyl)benzamide at 30 mg/kg, po and 2.5 mg/kg, iv measured upto 24 hrs by LC-MS/MS analysis; format: ADME, organism-based; settings: in vivo
Procedure, shortened: (§1)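 Prodrugs were given to fasted ICR (CD-1) mice (N = 3) in DMSO/0.5% HMPC (5/95), at 30 mg/kg po or 2.5 mg/kg iv. Serum from femoral-vein blood taken 0.25–24 h was analysed by LC-MS/MS for the released parent compound, with mole correction applied to the parameters.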

[3] = Prodrug conversion in ICR mouse plasma assessed as half life of compound 5-chloro-4-fluoro-2-hydroxy-N-(4-(trifluoromethoxy)phenyl)benzamide at 30 mg/kg, po and 2.5 mg/kg, iv measured upto 24 hrs by LC-MS/MS analysis; format: ADME, organism-based; settings: in vivo; procedure, shortened: as §1
[4] = Prodrug conversion in ICR mouse plasma assessed as Cmax of compound 5-chloro-4-fluoro-2-hydroxy-N-(4-(trifluoromethoxy)phenyl)benzamide at 30 mg/kg, po and 2.5 mg/kg, iv measured upto 24 hrs by LC-MS/MS analysis; format: ADME, organism-based; set-up: time < 24 hrs, dose 30 mg/kg, route po; settings: in vivo; procedure, shortened: as §1
[5] = Prodrug conversion in ICR mouse plasma assessed as Observed AUC (0 to infinity) of compound 5-chloro-4-fluoro-2-hydroxy-N-(4-(trifluoromethoxy)phenyl)benzamide at 30 mg/kg, po and 2.5 mg/kg, iv measured upto 24 hrs by LC-MS/MS analysis; format: ADME, organism-based; set-up: time < 24 hrs, dose 30 mg/kg, route po; settings: in vivo; procedure, shortened: as §1
[6] = Prodrug conversion in ICR mouse plasma assessed as AUClast of compound 5-chloro-4-fluoro-2-hydroxy-N-(4-(trifluoromethoxy)phenyl)benzamide at 30 mg/kg, po and 2.5 mg/kg, iv measured upto 24 hrs by LC-MS/MS analysis; format: ADME, organism-based; set-up: dose 30 mg/kg, time < 24 hrs, route po; settings: in vivo; procedure, shortened: as §1
[7] = Aqueous solubility of compound at 0.5 mg/mL in presence of acetonitrile by HPLC analysis; format: physicochemical; settings: buffer
Procedure, shortened: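 Compound was suspended in water, vortexed vigorously and filtered through a 0.22 μm membrane. The filtrate was diluted 2-fold with 80% acetonitrile and analysed by reversed-phase amide HPLC. Concentration was read against a standard curve prepared from a 0.5 mg/mL solution in 80% acetonitrile. Single determination.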

[8] = Prodrug conversion in ICR mouse plasma assessed as oral bioavailability of compound 5-chloro-4-fluoro-2-hydroxy-N-(4-(trifluoromethoxy)phenyl)benzamide at 30 mg/kg measured upto 24 hrs by LC-MS/MS analysis; format: ADME, organism-based; settings: in vivo; procedure, shortened: as §1
[9] = test system: SARS-CoV-2; test: Antiviral activity against SARS-CoV-2 infected in African green monkey Vero E6 cells assessed as inhibition of viral replication incubated for 24 hrs by IFA assay; format: functional, organism-based; settings: Severe acute respiratory syndrome coronavirus 2, Vero C1008, 24 h
[10] = test system: Vero C1008; test: Cytotoxicity against African green monkey Vero E6 cells assessed as reduction in cell viability measured after 48 hrs by CCK-8 assay; format: toxicity, cell-based; settings: chlorocebus sabaeus, vero c1008, 48 h
[11] = Selectivity index, ratio of CC50 for cytotoxicity against African green monkey Vero E6 to EC50 for antiviral activity against SARS-CoV-2 infected in African green monkey Vero E6 cells; format: toxicity, cell-based, Vero C1008; settings: read-out: Ratio CC50/EC50
[12] = Cmax in ICR mouse at 30 mg/kg, po measured upto 24 hrs by LC-MS/MS analysis; format: ADME, organism-based; set-up: dose 30 mg/kg, time < 24 hrs, route po; settings: in vivo
Procedure, shortened: (§2)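 Male-unspecified ICR (CD-1) mice, N = 3 per group, were fasted 12 h. Compound in DMSO/0.5% HMPC (5/95, v/v) was given orally at 30 mg/kg or intravenously at 2.5 mg/kg. Femoral-vein blood was drawn at 0.25, 0.5, 1, 2, 4, 8 and 24 h, and serum analyte levels were measured by LC-MS/MS.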

[13] = Observed MRT (0 to infinity) in ICR mouse at 30 mg/kg, po measured upto 24 hrs by LC-MS/MS analysis; format: ADME, organism-based; settings: in vivo; procedure, shortened: as §2
[14] = Observed AUC (0 to infinity) in ICR mouse at 30 mg/kg, po measured upto 24 hrs by LC-MS/MS analysis; format: ADME, organism-based; set-up: dose 30 mg/kg, time < 24 hrs, route po; settings: in vivo; procedure, shortened: as §2
[15] = Half life in ICR mouse at 30 mg/kg, po measured upto 24 hrs by LC-MS/MS analysis; format: ADME, organism-based; settings: in vivo; procedure, shortened: as §2
[16] = AUClast in ICR mouse at 30 mg/kg, po measured upto 24 hrs by LC-MS/MS analysis; format: ADME, organism-based; set-up: dose 30 mg/kg, time < 24 hrs, route po; settings: in vivo; procedure, shortened: as §2

SMILES	inhibition at 1 µM [1] [%]	EC50 [9] [µM]	CC50 [10] [µM]	selectivity ratio [11]	other results
O=C(Nc1ccc(C(F)(F)F)cc1Cl)c1cc(Cl)ccc1O	79	–	–	–	–
CC(=O)Oc1cc(F)c(Cl)cc1C(=O)Nc1ccc(OC(F)(F)F)cc1	–	–	–	–	MRT [2]: 6.03 h; t1/2 [3]: 3.57 h; Cmax [4]: 4771 ng/mL; AUC [5]: 16726 ng·h/mL; AUClast [6]: 16458 ng·h/mL; solubility [7]: 0.71 µg/mL; F [8]: 37.61%
O=C(Nc1ccc(C(F)(F)F)c(Cl)c1)c1cc(Cl)c(F)cc1O	95	2.67	4.52	1.69	–
O=C(Nc1ccc(C(F)(F)F)cc1)c1cc(Cl)c(F)cc1O	95	1	3.73	3.73	Cmax [12]: 452 ng/mL; MRT [13]: 5.45 h; AUC [14]: 1573 ng·h/mL; t1/2 [15]: 3.1 h; AUClast [16]: 1563 ng·h/mL
CC(=O)c1cc(Cl)cc(C(=O)Nc2ccc(C(F)(F)F)cc2)c1O	50	–	–	–	–
O=C(Nc1ccc(C(F)(F)F)cc1)c1cc(F)ccc1O	92	1.64	1.61	0.98	–
CS(=O)(=O)Nc1ccc(NC(=O)c2cc(Cl)ccc2O)c(Cl)c1	< 10	–	–	–	–
